A selection: hits, their analogues and other compounds. The true share with any hit is near 2.8%.
PAFAH1B2 inh – PAFAH1B2 enzyme inhibitors, primary screen, biochemical, fluorescence polarization, human | Platelet-activating factor acetylhydrolase IB subunit alpha2 (Homo sapiens), P68402 | recombinant PAFAH1B2, FP-rhodamine activity probe | inhibition, % at 3.39 µM | hit rate 1.2% among 340,000 | AID 492953, 2010;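 active = inhibition above the mean of all tested compounds plus 3 SD, cut at about 24% in these data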
Target sequence (P68402 whole entry, looked up): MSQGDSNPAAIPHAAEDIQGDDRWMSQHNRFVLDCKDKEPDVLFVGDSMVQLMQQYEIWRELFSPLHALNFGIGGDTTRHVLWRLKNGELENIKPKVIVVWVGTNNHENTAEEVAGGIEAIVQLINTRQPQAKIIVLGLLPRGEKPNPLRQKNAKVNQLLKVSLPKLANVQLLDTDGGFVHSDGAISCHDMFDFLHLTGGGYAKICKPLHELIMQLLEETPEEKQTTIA
ASAP1 inh – inhibitors of human ASAP1 ArfGAP activity, primary screen, biochemical, fluorescence polarization; ASAP1-stimulated ARF1 GTP hydrolysis, GDP FP detection; inhibition, % at 16.5 µM; hit rate 0.19% among 360,000; in the data active = inhibition above about 25%
pPAFAH inh – pPAFAH enzyme inhibitors, primary screen, biochemical, fluorescence polarization, human. inhibition, % at 3.39 µM. hit rate 1.5% among 330,000. Platelet-activating factor acetylhydrolase (Homo sapiens), Q13093. recombinant pPAFAH, FP-rhodamine probe fluorescence polarization. AID 463082, 2010;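 active = inhibition above the mean inhibition across the screen plus 3 SD, cut at about 25% in these data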;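 also: inhibitors block binding of the rhodamine activity-based probe so polarization drops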
PAFAH1B3 FP inh – PAFAH1B3 enzyme inhibitors, primary screen, biochemical, fluorescence polarization, human; Platelet-activating factor acetylhydrolase IB subunit alpha1 (Homo sapiens), Q15102; recombinant PAFAH1B3, FP-rhodamine probe; inhibition, % at 3.39 µM; hit rate 0.28% among 340,000; AID 492972, 2010;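 active = inhibition above the screen-wide average of all tested compounds plus 3 SD, cut at about 25% in these data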
Target sequence (Q15102 whole entry, looked up): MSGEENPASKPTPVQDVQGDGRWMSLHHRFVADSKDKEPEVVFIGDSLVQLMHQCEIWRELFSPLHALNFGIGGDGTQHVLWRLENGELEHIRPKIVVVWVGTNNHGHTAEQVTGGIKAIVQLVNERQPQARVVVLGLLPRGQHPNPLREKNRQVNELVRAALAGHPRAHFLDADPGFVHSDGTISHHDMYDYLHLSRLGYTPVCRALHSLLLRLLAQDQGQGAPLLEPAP
ARFGAP1 inh – inhibitors of rat ARFGAP1 GAP activity, primary screen, biochemical, fluorescence polarization, GDP tracer; ADP-ribosylation factor GTPase-activating protein 1 (Rattus norvegicus), Q62848; Arfgap1-stimulated ARF1 GTP hydrolysis, GDP FP detection; inhibition, % at 16.5 µM; hit rate 0.26% among 360,000;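 active = inhibition above a per-plate limit, mean inhibition of low control wells plus 3 SD, cut at about 25% in these data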
Target sequence (Q62848 1-136 limits assumed): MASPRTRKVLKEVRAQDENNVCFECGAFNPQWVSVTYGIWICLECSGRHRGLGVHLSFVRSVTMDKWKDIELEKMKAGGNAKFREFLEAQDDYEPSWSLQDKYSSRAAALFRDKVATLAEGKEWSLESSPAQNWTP
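Material – truncated rat Arfgap1 GAP domain · Buffer or medium – HEPES-based buffer, pH 7.5 · Reagent – human ARF1(Δ1-17)-GTP substrate · Dosing – 16.5 µM single point, 1.26% DMSO · Schedule – GTP hydrolysis reaction 2 h at 25 °C · Technique – GDP detection by fluorescence polarization · Benchmarks – No-Arfgap1 wells (100%) versus DMSO full-reaction wells (0%) · Repeats – single replicate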
PAFAH2 inh – PAFAH2 enzyme inhibitors, primary screen, biochemical, fluorescence polarization, human; Platelet-activating factor acetylhydrolase 2, cytoplasmic (Homo sapiens), Q99487; recombinant PAFAH2, FP-rhodamine activity probe; inhibition, % at 3.39 µM; hit rate 0.99% among 340,000; AID 492956, 2010;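 active = inhibition above the mean over all tested compounds plus 3 SD, cut at about 30% in these data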;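 also: inhibitors block probe labeling of enzyme so polarization drops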
Numbers stand for hits; 0 = inactive; - = no result given.

SMILES | PAFAH1B2 inh | ASAP1 inh | pPAFAH inh | PAFAH1B3 FP inh | ARFGAP1 inh | PAFAH2 inh
CN(C)S(=O)(=O)c1ccc(Cl)c(NC(=O)COC(=O)CCC2CCCCC2)c1 | 0 | 0 | 25 | 0 | 0 | 38
N#CCSc1ccccc1NC(=O)COC(=O)CCNC(=O)c1ccc([N+](=O)[O-])cc1 | 0 | 0 | - | 0 | 0 | 0
COc1cc(/C=N/NS(=O)(=O)c2ccc(C(C)(C)C)cc2)cc([N+](=O)[O-])c1O | 33 | 0 | 0 | 0 | 0 | 0
Cc1ccc(S(=O)(=O)NC(CC(C)C)C(=O)Nc2nccs2)cc1 (stereo unspecified) | 0 | 0 | 0 | 0 | 0 | 0
CCCc1cc(=O)n2[nH]c(C)c(-c3ccccc3)c2n1 | 0 | 0 | 0 | 0 | 0 | 0
O=C(N/N=C/c1ccc(O)cc1O)c1ccc(NC(=O)C2CCCCC2)cc1 | 33 | 0 | 0 | 37 | 0 | 0
Cc1ccc(NC(=O)CCN2C(=O)c3cccc([N+](=O)[O-])c3C2=O)c(Br)c1 | 0 | 0 | 0 | 0 | 0 | 0
Cc1cccc(NC(=O)CNC(=O)c2cccc(-n3cccc3)c2)c1C | 0 | 0 | 0 | 0 | 0 | 0
O=C(COC(=O)c1ccc(F)cc1Cl)NC1CCCCCCC1 | 0 | 0 | 33 | 0 | 0 | 86
CCCCC(=O)NC(c1ccco1)c1cc(Cl)c2cccnc2c1O (stereo unspecified) | 0 | 0 | 29 | 0 | 0 | 0
COc1ccc(C(=O)NNC(=O)C23CC4CC(CC(C4)C2)C3)cc1OC | 0 | 0 | 0 | 0 | 0 | 0
O=C(COC(=O)/C=C/c1ccc(C(F)(F)F)cc1)NCCC1=CCCCC1 | 0 | 0 | 0 | 0 | 0 | 0
CCN(CC)C(=O)C1=C(C)N(CCC2=CCCCC2)C(=O)C(CC(=O)NCc2cccc3ccccc23)C1 (stereo unspecified) | - | 0 | - | - | 0 | -
COc1ccc(NC(=O)CCN2CCN(S(=O)(=O)c3ccc(C(C)C)cc3)CC2)cc1 | 0 | 0 | 0 | 0 | 0 | 0
Cc1ccc(NC(=O)COC(=O)c2ccc3ncsc3c2)c(C)c1 | - | 0 | - | - | 0 | -
Cn1c(N)c(C(=O)CSc2nnc(C3CC3)n2-c2ccccc2)c(=O)n(C)c1=O | 0 | 0 | 0 | 0 | 0 | 0
NC(=O)C1(N2CCCCC2)CCN(CC(=O)Nc2ccc(Oc3ccccc3)cc2)CC1 | 0 | 0 | 28 | 0 | 0 | 0
Cc1nc(N)sc1-c1csc(N(C)c2ccc(O)cc2)n1 | 0 | 0 | 27 | 0 | 0 | 0
O=C(CNc1ccc2ccccc2c1)N/N=C/c1ccc([N+](=O)[O-])o1 | 0 | 0 | 0 | 0 | 0 | 0
O=C1C=CC(=O)N1c1cccc(-c2ccccc2)c1 | 0 | 0 | 27 | 0 | 0 | 0
C=C(CN(C)C)C(=O)c1cc(OC)c(OC)cc1OC | 0 | 0 | - | 0 | 0 | 0
COC(=O)Cc1c(O)ccn(Cc2ccc(Cl)c(Cl)c2)c1=O | 28 | 0 | 0 | 0 | 0 | 0
COC(=O)[C@H]1C[C@@]2(O)CN(S(=O)(=O)c3ccc(C)cc3)C[C@@]2(OC(=O)Nc2c(C)noc2C)C[C@H]1C(=O)OC | - | 0 | - | - | 0 | -
COc1ccc(C(=O)NC(=S)NCc2ccccc2)cc1OC | 0 | 0 | 30 | 0 | 0 | 0
COc1ccccc1-n1cnc2cc(NS(=O)(=O)c3ccc(Br)cc3)ccc21 | 25 | 0 | 0 | 0 | 0 | 0
SMILES | PAFAH1B2 inh | ASAP1 inh | pPAFAH inh | PAFAH1B3 FP inh | ARFGAP1 inh | PAFAH2 inh
CC1(c2ccc(OC(F)F)cc2)NC(=O)N(CC(=O)Nc2ccc3[nH]c(=O)[nH]c3c2)C1=O (stereo unspecified) | 0 | 0 | 28 | 0 | 0 | 0
S=c1[nH]nc(Cc2ccccc2)n1-c1ccc(Cl)cc1 | 29 | 0 | 0 | 0 | 0 | 0
CCN(CC)c1ccc(N=C2C(=O)Nc3ccccc32)cc1 | 0 | 0 | 29 | 0 | 0 | 0
CN(C)S(=O)(=O)c1ccc(C(=O)/C=C/c2cccnc2)cc1 | 0 | 0 | 0 | 0 | 0 | 0
COC(=O)c1cc(C)sc1NC(=O)CN1CCN(C(=O)C2CCCO2)CC1 (stereo unspecified) | 0 | 0 | 0 | 0 | 0 | 0
CC(NC(=O)C1CCCN(S(=O)(=O)N2CCOCC2)C1)c1ccccc1 (stereo unspecified) | 0 | 0 | 0 | 0 | 0 | 0
Cc1cc(C)n(-c2ccc(C(=O)OCC(=O)Nc3ccc([N+](=O)[O-])cc3)cc2)n1 | 0 | 0 | 25 | 0 | 0 | 0
O=C(NNC(=O)C1CCN(S(=O)(=O)c2ccc(Cl)cc2)CC1)c1ccc(Cl)cc1 | 0 | 0 | 0 | 0 | 0 | 0
COc1ccc(NC(=O)CCN2CCN(S(=O)(=O)c3ccc(Cl)cc3)CC2)cc1 | 25 | 0 | 0 | 0 | 0 | 0
Cc1cc(C)cc(N2C(=O)CC(Sc3ccccc3C(=O)O)C2=O)c1 (stereo unspecified) | 0 | 0 | 0 | 0 | 0 | 0
CC1CC(C)CN(c2ccc(-n3cnnn3)cc2[N+](=O)[O-])C1 (stereo unspecified) | 0 | 0 | 0 | 0 | 0 | 0
Cc1cc(C(=O)COC(=O)c2ccc(N)c([N+](=O)[O-])c2)c(C)n1Cc1ccc2c(c1)OCO2 | 0 | 0 | 0 | 0 | 0 | 0
COc1cc(NC(=O)C2CCCN(S(=O)(=O)c3ccc4c(c3)CCCN4C(C)=O)C2)cc(OC)c1 (stereo unspecified) | 0 | 0 | 30 | 0 | 0 | 0
CC12CC3CC(C)(C1)CC(C(=O)NNC(=O)c1ccncc1)(C3)C2 | 25 | 0 | 0 | 0 | 0 | 0
Cc1ccc(NC(=O)CN(C)C(=O)c2cc(-c3ccco3)nc3ccccc23)cc1 | 0 | 0 | 32 | 0 | 0 | 0
COc1ccc(CCNC(=O)c2nnc(Cc3ccc(Cl)cc3)o2)cc1OC | 0 | 0 | 28.0 | 0 | 0 | 0
O=C(CSc1ccc(Cl)cc1)NC1=NN(c2ccccc2)C(=O)C1 | 96 | 0 | 32 | 0 | 0 | 0
COc1ccc(S(=O)(=O)Nc2cccc3c2O[C@@H](CN(C)Cc2ccc(C(=O)O)cc2)[C@@H](C)CN([C@H](C)CO)C3=O)cc1 | 0 | 0 | 0 | 0 | 0 | 0
O=C(Nc1ccc2nsnc2c1)N1CCCCCC1 | 0 | 0 | 0 | 0 | 0 | 0
O=C(Nc1cccc2c1CCCC2)c1cc(C2CCCCN2C(=O)c2cccs2)on1 (stereo unspecified) | - | 0 | - | - | 0 | -
CCN(CC(=O)Nc1ccc(NC(C)=O)cc1)C(=O)c1cccc(N2C(=O)c3ccccc3C2=O)c1 | 0 | 0 | - | 0 | 0 | 0
CC(=O)Nc1ccc(S(=O)(=O)N(CCCN2CCOCC2)Cc2cccs2)cc1 | 0 | 0 | 0 | 0 | 0 | 0
O=C(/C=C/c1ccco1)OCc1nnc(-c2ccc(Cl)cc2)o1 | 0 | 0 | 28 | 0 | 0 | 67
Cn1cccc1-c1cc(C(=O)N/N=C/c2cc(Br)ccc2O)[nH]n1 | 0 | 0 | 30.1 | 0 | 0 | 0

High-throughput results (PubChem)
